Assay [1] addresses T1, Adenosine receptor A1 (Homo sapiens) (UniProt P30542).
T1 sequence (whole entry): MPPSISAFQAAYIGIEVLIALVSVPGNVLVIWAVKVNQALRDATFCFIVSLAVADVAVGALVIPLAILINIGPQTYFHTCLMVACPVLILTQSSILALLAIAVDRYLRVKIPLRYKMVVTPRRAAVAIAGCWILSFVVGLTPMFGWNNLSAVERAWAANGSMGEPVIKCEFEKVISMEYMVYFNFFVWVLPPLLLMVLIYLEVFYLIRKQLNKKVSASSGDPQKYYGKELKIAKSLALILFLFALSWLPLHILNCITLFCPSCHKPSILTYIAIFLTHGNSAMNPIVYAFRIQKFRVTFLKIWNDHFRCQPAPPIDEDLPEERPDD
Kind of assay: Displacement of [3H]DPCPX from human adenosine A1 receptor expressed in CHO cells at 10 uM after 60 mins by beta scintillation counting. In kind it is cell-based. In short, it runs like this:
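CHO-A1 membranes (15 µg protein) in Hepes/NaCl/MgCl2 buffer with adenosine deaminase, pH 7.4. Test compound at 10 µM with 2 nM [3H]DPCPX, 60 min at 25 °C, in duplicate. Nonspecific binding with 10 µM (R)-PIA. Percent inhibition read after filtration.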

In assay [2] the target is T2, Adenosine receptor A2a (Homo sapiens, UniProt P29274). Kind of assay: Displacement of [3H]ZM241385 from human adenosine A2A receptor expressed in human HeLa cells at 10 uM after 30 mins by beta scintillation counting. In kind it is cell-based. In short, it runs like this:
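Single-point screen at 10 µM on HeLa-A2A membranes (10 µg protein), Tris/EDTA/MgCl2 buffer with adenosine deaminase, pH 7.4. 3 nM [3H]ZM241385, 30 min at 25 °C, in duplicate. Nonspecific binding with 50 µM NECA. Percent inhibition.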

In assay [3] the target is T2, Adenosine receptor A2a. Kind of assay: Displacement of [3H]ZM241385 from human adenosine A2A receptor expressed in human HeLa cells after 30 mins by beta scintillation counting. In kind it is cell-based. An outline of the steps:
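HeLa-A2A membranes (10 µg protein) in 50 mM Tris-HCl, 1 mM EDTA, 10 mM MgCl2, 2 UI/mL adenosine deaminase, pH 7.4, with 3 nM [3H]ZM241385. Nonspecific binding with 50 µM NECA. Incubated 30 min at 25 °C, in duplicate. Six concentrations (10 nM-100 µM); IC50 by nonlinear regression, converted to Ki by Cheng-Prusoff.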

The target in assay [4] is T3, Adenosine receptor A3 (Homo sapiens) (UniProt P0DMS8).
T3 sequence (whole entry): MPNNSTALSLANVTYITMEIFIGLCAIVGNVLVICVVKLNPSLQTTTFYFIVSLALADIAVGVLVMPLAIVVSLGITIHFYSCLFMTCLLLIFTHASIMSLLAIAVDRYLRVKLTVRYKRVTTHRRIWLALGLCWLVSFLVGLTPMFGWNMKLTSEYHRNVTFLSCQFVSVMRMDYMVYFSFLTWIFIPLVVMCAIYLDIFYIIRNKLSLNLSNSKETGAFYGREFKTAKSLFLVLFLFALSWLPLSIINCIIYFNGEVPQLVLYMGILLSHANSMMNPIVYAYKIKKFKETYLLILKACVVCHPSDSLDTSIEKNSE
Kind of assay: Displacement of [3H]NECA from human adenosine A3 receptor expressed in human HeLa cells at 10 uM after 180 mins by beta scintillation counting. It is filed as cell-based. An outline of the steps:
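HeLa-A3 membranes (90 µg protein) in 50 mM Tris-HCl, 1 mM EDTA, 5 mM MgCl2, 2 UI/mL adenosine deaminase, pH 7.4. Test compound at 10 µM with 30 nM [3H]NECA, 180 min at 25 °C, in triplicate. Nonspecific binding with 100 µM (R)-PIA. Percent inhibition read after GF/B filtration.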

Assay [5] has as its target T4, Adenosine receptor A2b (Homo sapiens) (UniProt P29275).
T4 sequence (whole entry): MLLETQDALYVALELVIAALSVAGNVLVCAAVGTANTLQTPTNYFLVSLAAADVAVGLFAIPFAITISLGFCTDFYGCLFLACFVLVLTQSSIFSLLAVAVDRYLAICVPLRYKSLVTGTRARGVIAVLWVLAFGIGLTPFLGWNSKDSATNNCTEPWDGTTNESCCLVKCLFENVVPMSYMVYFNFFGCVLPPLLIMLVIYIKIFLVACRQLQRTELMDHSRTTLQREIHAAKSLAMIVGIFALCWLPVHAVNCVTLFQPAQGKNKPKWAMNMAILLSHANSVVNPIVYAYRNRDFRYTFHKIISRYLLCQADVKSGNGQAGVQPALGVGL
Kind of assay: Displacement of [3H]DPCPX from human adenosine A2B receptor expressed in HEK293 cells at 10 uM after 30 mins by beta scintillation counting. It is filed as cell-based. In short, it runs like this: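 Percent inhibition at 10 µM in HEK-293-A2B membranes (18 µg protein), pH 6.5 Tris buffer with benzamidine, bacitracin and adenosine deaminase. 35 nM [3H]DPCPX, 30 min at 25 °C, in duplicate. Nonspecific binding with 400 µM NECA.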

Another assay deals with T5, Adenosine receptor A2b (Homo sapiens, UniProt P29275).
T5 sequence (P29275 whole entry): T4 sequence (whole entry)
Kind of assay: Displacement of [3H]DPCPX from human adenosine A2B receptor expressed in HEK293 cells after 30 mins by beta scintillation counting. In kind it is cell-based. In short, it runs like this:
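HEK-293-A2B membranes (18 µg protein) in 50 mM Tris-HCl, 1 mM EDTA, 10 mM MgCl2, 0.1 mM benzamidine, 10 µg/mL bacitracin, 2 UI/mL adenosine deaminase, pH 6.5, with 35 nM [3H]DPCPX. Nonspecific binding with 400 µM NECA. Incubated 30 min at 25 °C, in duplicate. Six concentrations (10 nM-100 µM); IC50 by nonlinear regression, Ki by Cheng-Prusoff.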

A further assay deals with T6, Adenosine receptor A1 (Homo sapiens, UniProt P30542).
T6 sequence (P30542 whole entry): T1 sequence (whole entry)
Kind of assay: Displacement of [3H]DPCPX from human adenosine A1 receptor expressed in CHO cells after 60 mins by beta scintillation counting. It is filed as cell-based. In short, it runs like this: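 CHO-A1 membranes (15 µg protein) in 20 mM Hepes, 100 mM NaCl, 10 mM MgCl2, 2 UI/ml adenosine deaminase, pH 7.4, with 2 nM [3H]DPCPX. Nonspecific binding defined with 10 µM (R)-PIA. Incubated 60 min at 25 °C, run in duplicate, then filtered. Six concentrations tested (10 nM-100 µM); IC50 from nonlinear regression, Ki by Cheng-Prusoff.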

Assay [6] addresses T2, Adenosine receptor A2a. Kind of assay: Antagonist activity at human adenosine A2A receptor expressed in CHO cells assessed as inhibition of NECA-induced cAMP accumulation incubated for 15 mins prior to NECA-induction measured after 15 mins by enzyme immunoassay relative to control. In kind it is functional, cell-based. An outline of the steps: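 Stably transfected CHO cells grown with dialyzed FBS, washed in DMEM F-12 with 25 mM HEPES pH 7.4 and 30 μM rolipram. Antagonist preincubated 15 min, then NECA (0.1 nM-1 mM) added for a further 15 min. cAMP measured by enzyme immunoassay. NECA curves fitted to a sigmoidal equation; pKB derived from the EC50 shift at one antagonist concentration.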

T2 sequence (P29274 whole entry): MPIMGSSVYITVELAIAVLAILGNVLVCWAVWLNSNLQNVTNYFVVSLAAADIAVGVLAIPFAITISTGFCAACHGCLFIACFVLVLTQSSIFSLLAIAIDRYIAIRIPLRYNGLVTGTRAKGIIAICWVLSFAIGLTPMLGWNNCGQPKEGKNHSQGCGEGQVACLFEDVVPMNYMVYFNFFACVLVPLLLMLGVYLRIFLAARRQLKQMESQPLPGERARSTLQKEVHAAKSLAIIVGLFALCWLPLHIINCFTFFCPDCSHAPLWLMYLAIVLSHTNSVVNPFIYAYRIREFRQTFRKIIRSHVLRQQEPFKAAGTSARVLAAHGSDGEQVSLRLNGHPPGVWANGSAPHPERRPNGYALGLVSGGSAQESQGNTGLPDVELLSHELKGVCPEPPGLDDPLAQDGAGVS

For `COc1cccc2cc(C(=O)NCCCN3CCN(CCCNC(=O)c4cc5cccc(OC)c5oc4=N)CC3)c(=N)oc12`, the inhibition in assay [1] was more than 70%; on Adenosine receptor A2a [2] it was more than 70%; in assay [4], 20%; in assay [5], more than 70%. For the same compound, the Ki was 316 nM on Adenosine receptor A2a [3], 10000 nM on Adenosine receptor A2b and 2510 nM on Adenosine receptor A1.
`COc1cccc2cc(C(=O)NCCc3ccc(O)cc3)c(=N)oc12`: the inhibition was 35% in assay [1], more than 70% on Adenosine receptor A2a [2], 30% in assay [4] and more than 70% in assay [5]. Besides, the results for the Ki on Adenosine receptor A2a [3] and at Adenosine receptor A2b were 126 nM and 631 nM, respectively. For the same compound, at Adenosine receptor A2a [6], the pKb was found to be 6.54.
In the case of `COc1cccc2cc(C(=O)Nc3c(C#N)ncn3-c3ccc(F)cc3)c(=N)oc12`, the inhibition was 46% in assay [1], more than 70% at Adenosine receptor A2a [2], 20% in assay [4] and 30% in assay [5]. Besides, affinity at Adenosine receptor A2a [3] was put at a Ki of 631 nM. Moreover, on Adenosine receptor A2a [6], the negative logarithm of the Kb (pKb) came to 6.02.
On to `COc1cccc2cc(C(=O)NCC(O)c3ccccc3)c(=N)oc12` (stereo not drawn), for which the inhibition in assay [1] is 55%; at Adenosine receptor A2a [2] it was more than 70%; in assay [4], 8%; in assay [5], more than 70%. The Ki on Adenosine receptor A2a [3] is 501 nM; on Adenosine receptor A2b, 1000 nM.
For the compound `COc1cccc2cc(C(=O)NC3CCCC3)c(=N)oc12`, the inhibition in assay [1] was more than 70%; at Adenosine receptor A2a [2] it was more than 70%; in assay [4] it was 20%; in assay [5], 47%. For the same compound, the figures for the Ki on Adenosine receptor A2a [3] and on Adenosine receptor A1 were 398 nM and 3160 nM, respectively.
For the compound `COc1cccc2cc(C(=O)NCCCNC(=O)c3cc4cccc(OC)c4oc3=N)c(=N)oc12`, the inhibition in assay [1] is 31%; at Adenosine receptor A2a [2] it was more than 70%; in assay [4], 11%; in assay [5], more than 70%. Moreover, the Ki is 398 nM at Adenosine receptor A2a [3] and 10000 nM at Adenosine receptor A2b.
With `COc1cccc2cc(C(=O)NC3CCCCC3)c(=N)oc12`, the inhibition in assay [1] is 40%; at Adenosine receptor A2a [2] it was more than 70%; in assay [4], 16%; in assay [5], more than 70%. Besides, the Ki on Adenosine receptor A2a [3] is 398 nM; on Adenosine receptor A2b, 20000 nM. Moreover, the negative logarithm of the Kb (pKb) on Adenosine receptor A2a [6] was determined as 6.1.
Consider `COCCNC(=O)c1cc2cccc(OC)c2oc1=N`, for which the inhibition was more than 70% in assay [1], more than 70% on Adenosine receptor A2a [2], 15% in assay [4] and 43% in assay [5]. The Ki was 501 nM at Adenosine receptor A2a [3] and 6310 nM on Adenosine receptor A1.
Take `COc1cccc2cc(C(=O)NCCCOCCCCOCCCNC(=O)c3cc4cccc(OC)c4oc3=N)c(=N)oc12`: the inhibition in assay [1] is 30%; on Adenosine receptor A2a [2], more than 70%; in assay [4], 23%; in assay [5], 44%. Besides, at Adenosine receptor A2a [3], the Ki is 398 nM. Besides, the pKb on Adenosine receptor A2a [6] was 6.36.
`COc1cccc2cc(C(=O)NCCCCCO)c(=N)oc12`: the inhibition is 44% in assay [1], more than 70% at Adenosine receptor A2a [2], 13% in assay [4] and more than 70% in assay [5]. The Ki on Adenosine receptor A2a [3] is 1000 nM; on Adenosine receptor A2b, 1260 nM.
As to `COc1cccc2cc(C(N)=O)c(=N)oc12`, the inhibition in assay [1] is more than 70%; at Adenosine receptor A2a [2] it was more than 70%; in assay [4] it was 33%; in assay [5], more than 70%. The inhibitory constant (Ki) was 79.4 nM on Adenosine receptor A2a [3], 316 nM at Adenosine receptor A2b and 398 nM at Adenosine receptor A1. Moreover, the pKb on Adenosine receptor A2a [6] amounted to 6.59.
Regarding `COC(=O)/C(C#N)=C/c1cccc(OC)c1O`, the inhibition in assay [1] is more than 70%; at Adenosine receptor A2a [2] it was more than 70%; in assay [4], 45%; in assay [5] it was more than 70%. For the same compound, the values for the Ki at Adenosine receptor A2a [3], at Adenosine receptor A2b and on Adenosine receptor A1 were 316 nM, 1000 nM and 2510 nM, respectively.
